These results are taken from ChEMBL document CHEMBL1129078, “3-(2-Benzofuranyl)quinuclidin-2-ene derivatives: novel muscarinic antagonists” (J Med Chem, 1996).

In assay [1] the target is Muscarinic acetylcholine receptor. Kind of assay: Receptor binding affinity against Muscarinic acetylcholine receptor from guinea pig urinary bladder was determined using [3H]- QNB as radioligand. Type of assay: protein assay, Cavia porcellus. A digest of the protocol:
(§1)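 Guinea pig urinary bladder dissected in PMSF-containing Krebs-Henseleit pH 7.4 and Polytron-homogenized in ice-cold 50 mM phosphate buffer pH 7.4 with 1 mM PMSF (≤0.3 mg/mL protein). Competition against 2 nM (−)-[3H]QNB; triplicates at 25 °C for 60 min; 10 µM atropine defines nonspecific binding. Pellets from centrifugation were scintillation counted. IC50 taken graphically, Ki by the Jacobs method; means ± SEM, 2–3 experiments.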

The target is the same in assay [2]. Put plainly: Receptor binding affinity against Muscarinic acetylcholine receptor from guinea pig heart was determined using [3H]- QNB as radioligand. Type of assay: protein assay, Cavia porcellus. A digest of the protocol:
(§2)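 Guinea pig hearts dissected in Krebs-Henseleit pH 7.4 with 1 mM PMSF, Polytron-homogenized in ice-cold 50 mM phosphate/PMSF buffer pH 7.4, ≤0.3 mg/mL protein. Competition against 2 nM (−)-[3H]QNB, triplicates at 25 °C for 80 min, 10 µM atropine nonspecific. Centrifugation, scintillation counting of pellets. Graphical IC50 to Ki by the Jacobs method; means ± SEM, 2–3 experiments.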

The species entered for the next assay is Cavia porcellus. Put plainly: Antimuscarinic potency using isolated guinea pig urinary bladder. Type of assay: functional. A digest of the protocol: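 Male guinea pigs (~300 g) killed and exsanguinated; urinary bladder smooth muscle strips mounted in 37 °C Krebs-Henseleit baths (pH 7.4, carbogen), ~5 mN resting tension, isometric tension recorded. A control cumulative carbachol curve was run, then washout, ≥15 min rest, and 60 min with a fixed antagonist concentration before a second curve. Dose ratio from graphical EC50s; KB = [A]/(r − 1).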

The target in assay [3] is Muscarinic acetylcholine receptor. Put plainly: Receptor binding affinity against Muscarinic acetylcholine receptor from guinea pig parotid gland was determined using [3H]- QNB as radioligand. Type of assay: protein assay, Cavia porcellus. A digest of the protocol:
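Guinea pig parotid glands dissected in Krebs-Henseleit pH 7.4 with 1 mM PMSF, Polytron-homogenized in ice-cold 50 mM phosphate/PMSF pH 7.4, ≤0.3 mg/mL protein. Displacement of 2 nM (−)-[3H]QNB, triplicates at 25 °C for 210 min, 10 µM atropine for nonspecific binding. Centrifugation, then pellet scintillation counting. Ki from graphical IC50 via the Jacobs correction; means ± SEM of 2–3 experiments.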

For assay [4] the target is unchanged. Put plainly: Receptor binding affinity against Muscarinic acetylcholine receptor from guinea pig cerebral cortex was determined using [3H]- QNB as radioligand. Type of assay: tissue-based, Cavia porcellus. A digest of the protocol: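 Guinea pig cerebral cortex homogenized (Potter-Elvehjem) in ice-cold 50 mM Na/K phosphate buffer pH 7.4 with 1 mM PMSF, ≤0.3 mg/mL protein. Competition with (−)-[3H]QNB (2 nM final), triplicates incubated at 25 °C for 80 min, nonspecific binding with 10 µM atropine. Ended by centrifugation; pellets counted by scintillation. IC50 read graphically, converted to Ki by the Jacobs method; means ± SEM of 2–3 experiments.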

The target is the same in assay [5]. Kind of assay: Receptor binding affinity (Ki) for Muscarinic acetylcholine receptor (urinary bladder) was determined by competition radioligand -[3H]- QNB binding assay. Type of assay: protein assay, Cavia porcellus. A digest of the protocol:
as §1

Assay [6] has the same target. Kind of assay: Receptor binding affinity (Ki) for Muscarinic acetylcholine receptor (parotid glands) was determined by competition radioligand -[3H]- QNB binding assay. Type of assay: protein assay, Cavia porcellus. A digest of the protocol: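 Guinea pig parotid glands dissected in Krebs-Henseleit pH 7.4 with 1 mM PMSF, Polytron-homogenized in ice-cold 50 mM phosphate/PMSF pH 7.4, ≤0.3 mg/mL protein. Displacement of 2 nM (−)-[3H]QNB, triplicates at 25 °C for 210 min, 10 µM atropine for nonspecific binding. Centrifugation, then pellet scintillation counting.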

Assay [7] shares this target. Put plainly: Receptor binding affinity (Ki) against Muscarinic acetylcholine receptor (cerebral cortex) was determined by competition radioligand -[3H]- QNB binding assay. Type of assay: tissue-based, Cavia porcellus. A digest of the protocol:
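Guinea pig cerebral cortex homogenized (Potter-Elvehjem) in ice-cold 50 mM Na/K phosphate buffer pH 7.4 with 1 mM PMSF, ≤0.3 mg/mL protein. Competition with (−)-[3H]QNB (2 nM final), triplicates incubated at 25 °C for 80 min, nonspecific binding with 10 µM atropine. Ended by centrifugation; pellets counted by scintillation.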

The target is the same in assay [8]. Kind of assay: Receptor binding affinity (Ki) for Muscarinic acetylcholine receptor (heart)was determined by competition radioligand -[3H]- QNB binding assay. Type of assay: protein assay, Cavia porcellus. A digest of the protocol:
as §2

In the case of `OCc1ccc2oc(C3=CN4CCC3CC4)cc2c1`, the inhibitory constant (Ki) (in general, a measure of affinity in units of concentration, obtained from inhibition or displacement) in assay [1] amounted to 2900 nM; in assay [2], 1840 nM; in assay [3], 10700 nM; in assay [4], 1400 nM. Also, the Kb in the assay listed under Cavia porcellus came to 13400 nM.
On to `C1=C(c2cc3cc(-c4ccccc4)ccc3o2)C2CCN1CC2`, for which the Ki in [5] was 332 nM; in assay [6], 410 nM; in assay [7], 289 nM; in assay [8], 376 nM.
Turning to `Brc1ccc2oc(C3=CN4CCC3CC4)cc2c1`, the Ki in assay [5] was determined as 156 nM; in [6] it was 109 nM; in [7], 39 nM; in [8] it was 86 nM. The same compound displayed a Kb in the assay filed under Cavia porcellus of 178 nM.
Turning to `Nc1ccc2oc(C3=CN4CCC3CC4)cc2c1`, the inhibition constant (Ki) in assay [2] is recorded as 837 nM; in assay [3], 683 nM; in [4] it was 212 nM.
As to `C1=C(c2cc3ncccc3o2)C2CCN1CC2`, the Ki in [1] was 83 nM; in [2], 61 nM; in [3], 110 nM; in assay [4] it was 21 nM.
Take `OCc1cccc2cc(C3=CN4CCC3CC4)oc12`: the Ki in [1] stood at 2000 nM; in assay [2], 1360 nM; in [3], 1024 nM; in assay [4] it was 330 nM.
Consider `Cc1ccc2oc(C3=CN4CCC3CC4)cc2c1`, for which the inhibitory constant (Ki) in [5] amounted to 364 nM; in [6], 295 nM; in [7] it was 116 nM; in assay [8], 238 nM.
`O=[N+]([O-])c1ccc2oc(C3=CN4CCC3CC4)cc2c1`: the Ki in [2] is reported as 460 nM; in assay [3], 515 nM; in assay [4], 139 nM.
In the case of `C1=C(c2cc3cccc(-c4ccccc4)c3o2)C2CCN1CC2`, the Ki in assay [5] was determined as 330 nM; in assay [6], 410 nM; in assay [7], 135 nM; in assay [8], 260 nM.
As for `C1=C(c2oc3ccccc3c2-c2ccccc2)C2CCN1CC2`, the inhibition constant (Ki) was determined as 107 nM in assay [5], 56 nM in assay [6], 20 nM in assay [7] and 72 nM in assay [8]. The compound also showed a Kb in the assay listed under Cavia porcellus of 148 nM.
Turning to `N#Cc1ccc2oc(C3=CN4CCC3CC4)cc2c1`, the Ki in assay [6] is 236 nM; in assay [7] it was 60 nM; in [8], 160 nM.
Take `O=Cc1ccc2oc(C3=CN4CCC3CC4)cc2c1`: the Ki came to 1300 nM in assay [5], 1571 nM in [6], 364 nM in assay [7] and 920 nM in assay [8].
Turning to `COc1cc(CO)cc2cc(C3=CN4CCC3CC4)oc12`, the inhibitory constant (Ki) is recorded as 9400 nM in assay [1], 5400 nM in assay [2], 20000 nM in assay [3] and 3665 nM in [4]. The Kb in the assay filed under Cavia porcellus was 10000 nM.
As to `O=[N+]([O-])c1cc(I)c2oc(C3=CN4CCC3CC4)cc2c1`, the Ki is 1600 nM in assay [1], 1900 nM in assay [2], more than 1000 nM in assay [3] and more than 150 nM in [4].
As to `COc1cc(C=O)cc2cc(C3=CN4CCC3CC4)oc12`, the Ki in assay [5] stood at 3900 nM; in assay [6], 7600 nM; in [7], 1170 nM; in [8], 2040 nM.
Consider `Cc1c(C2=CN3CCC2CC3)oc2ccccc12`, for which the Ki turned out to be 204 nM in assay [6], 25.3 nM in assay [7] and 77.8 nM in [8].
Consider `Fc1ccc2oc(C3=CN4CCC3CC4)cc2c1`, for which the Ki is recorded as 37 nM in assay [1], 34 nM in assay [2], 30 nM in assay [3] and 6.3 nM in [4].
Take `O=Cc1cc(I)c2oc(C3=CN4CCC3CC4)cc2c1`: the Ki came out at 1000 nM in [5], 1300 nM in assay [6], 221 nM in assay [7] and 517 nM in assay [8].
Take `OCc1cc(I)c2oc(C3=CN4CCC3CC4)cc2c1`: the inhibition constant Ki in assay [1] is given as 802 nM; in [2], 462 nM; in assay [3], 970 nM; in assay [4] it was 197 nM.
As to `OCc1cc(I)cc2cc(C3=CN4CCC3CC4)oc12`, the Ki in assay [1] is given as 2460 nM; in assay [2], 1100 nM; in [3], 2700 nM; in assay [4], 480 nM.
In the case of `O=Cc1cc(I)cc2cc(C3=CN4CCC3CC4)oc12`, the inhibition constant Ki was 600 nM in assay [5], 2300 nM in [6], 358 nM in assay [7] and 314 nM in [8].
For `Cc1cccc2cc(C3=CN4CCC3CC4)oc12`, the Ki in [6] worked out at 76 nM; in [7] it was 25 nM; in assay [8] it was 76 nM.
For `Brc1cccc2cc(C3=CN4CCC3CC4)oc12`, the inhibition constant (Ki) in [5] was 97 nM; in assay [6], 216 nM; in [7], 15 nM; in assay [8], 44 nM. For the same compound, in the assay listed under Cavia porcellus, the Kb is 123 nM.
Take `Brc1c(C2=CN3CCC2CC3)oc2ccccc12`: the Ki in [5] was determined as 116 nM; in assay [6] it was 161 nM; in [7] it was 40 nM; in [8], 106 nM.
With `O=Cc1cccc2cc(C3=CN4CCC3CC4)oc12`, the Ki was 1700 nM in assay [5], 3023 nM in assay [6], 648 nM in assay [7] and 1612 nM in assay [8].
As to `N#Cc1cc(I)c2oc(C3=CN4CCC3CC4)cc2c1`, the Ki in [4] is 440 nM.
